Data: ChEMBL document CHEMBL5058577, “EUbOPEN Chemogenomics Library 2 (Multiplex)” (2022)

Test system: Fibroblast
Experiment: Multiplex assay against human fibroblast
Type: toxicity, cell-based
In short: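 Hoechst33342, BioTracker Green Microtubule Cytoskeleton Dye, MitoTracker Red and Annexin V Alexa Fluor 680 were added to live cells at seeding, and imaging on a CQ1 microscope at 37°C and 5% CO2 followed compound addition. Gating by CellPathfinder machine learning separated cells into Hoechst high-intensity objects or normal cells, then normal cells into healthy, pyknosed or fragmented nuclei, then pyknosed cells into mitotic or apoptotic. Per cents of healthy-nucleus cells are reported for the tubulin, mitochondrial-mass and membrane-permeability phenotypes.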

[1] = 12 h, 1 µM, compound concentration 1 uM, replicate 1
[2] = 12 h, 1 µM, compound concentration 1 uM, replicate 2
[3] = 12 h, 10 µM, compound concentration 10 uM, replicate 1
[4] = 12 h, 10 µM, compound concentration 10 uM, replicate 2
[5] = 24 h, 1 µM, compound concentration 1 uM, replicate 1
[6] = 24 h, 1 µM, compound concentration 1 uM, replicate 2
[7] = 24 h, 10 µM, compound concentration 10 uM, replicate 1
[8] = 24 h, 10 µM, compound concentration 10 uM, replicate 2
[9] = 48 h, 1 µM, compound concentration 1 uM, replicate 1
[10] = 48 h, 1 µM, compound concentration 1 uM, replicate 2
[11] = 48 h, 10 µM, compound concentration 10 uM, replicate 1
[12] = 48 h, 10 µM, compound concentration 10 uM, replicate 2

## OCCCNc1cc(-c2ccnc(Nc3cccc(Cl)c3)n2)ccn1
[1]
  Population Apoptotic (%): 58%
  Population Fragmented Nuclei (%): 15%
  Population Healthy Nuclei (%): 66%
  Population Hoechst High Intensity Objects (%): 4%
  Population Membrane Permeable-Phenotype (%): 0%
  Population Mitochondria Different-Phenotype (%): 9%
  Population Mitotic Cells (%): 41%
  Population Normal (%): 95%
  Population Pyknosed Nuclei (%): 18%
  Population Tubulin-Different-Phenotype (%): 52%
  Total Cell Count: 139
[2]
  Population Apoptotic (%): 50%
  Population Fragmented Nuclei (%): 21%
  Population Healthy Nuclei (%): 53%
  Population Hoechst High Intensity Objects (%): 6%
  Population Membrane Permeable-Phenotype (%): 5%
  Population Mitochondria Different-Phenotype (%): 13%
  Population Mitotic Cells (%): 50%
  Population Normal (%): 93%
  Population Pyknosed Nuclei (%): 24%
  Population Tubulin-Different-Phenotype (%): 47%
  Total Cell Count: 138
[3]
  Population Apoptotic (%): 61%
  Population Fragmented Nuclei (%): 38%
  Population Healthy Nuclei (%): 44%
  Population Hoechst High Intensity Objects (%): 10%
  Population Membrane Permeable-Phenotype (%): 9%
  Population Mitochondria Different-Phenotype (%): 25%
  Population Mitotic Cells (%): 38%
  Population Normal (%): 89%
  Population Pyknosed Nuclei (%): 17%
  Population Tubulin-Different-Phenotype (%): 88%
  Total Cell Count: 136
[4]
  Population Apoptotic (%): 52%
  Population Fragmented Nuclei (%): 65%
  Population Healthy Nuclei (%): 24%
  Population Hoechst High Intensity Objects (%): 6%
  Population Membrane Permeable-Phenotype (%): 20%
  Population Mitochondria Different-Phenotype (%): 11%
  Population Mitotic Cells (%): 47%
  Population Normal (%): 93%
  Population Pyknosed Nuclei (%): 9%
  Population Tubulin-Different-Phenotype (%): 84%
  Total Cell Count: 227
[5]
  Population Apoptotic (%): 56%
  Population Fragmented Nuclei (%): 16%
  Population Healthy Nuclei (%): 65%
  Population Hoechst High Intensity Objects (%): 2%
  Population Membrane Permeable-Phenotype (%): 1%
  Population Mitochondria Different-Phenotype (%): 20%
  Population Mitotic Cells (%): 43%
  Population Normal (%): 97%
  Population Pyknosed Nuclei (%): 17%
  Population Tubulin-Different-Phenotype (%): 60%
  Total Cell Count: 136
[6]
  Population Apoptotic (%): 46%
  Population Fragmented Nuclei (%): 29%
  Population Healthy Nuclei (%): 48%
  Population Hoechst High Intensity Objects (%): 3%
  Population Membrane Permeable-Phenotype (%): 6%
  Population Mitochondria Different-Phenotype (%): 10%
  Population Mitotic Cells (%): 53%
  Population Normal (%): 96%
  Population Pyknosed Nuclei (%): 22%
  Population Tubulin-Different-Phenotype (%): 55%
  Total Cell Count: 139
[7]
  Population Apoptotic (%): 80%
  Population Fragmented Nuclei (%): 36%
  Population Healthy Nuclei (%): 42%
  Population Hoechst High Intensity Objects (%): 11%
  Population Membrane Permeable-Phenotype (%): 7%
  Population Mitochondria Different-Phenotype (%): 46%
  Population Mitotic Cells (%): 20%
  Population Normal (%): 88%
  Population Pyknosed Nuclei (%): 20%
  Population Tubulin-Different-Phenotype (%): 86%
  Total Cell Count: 138
[8]
  Population Fragmented Nuclei (%): 63%
  Population Healthy Nuclei (%): 27%
  Population Hoechst High Intensity Objects (%): 6%
  Population Membrane Permeable-Phenotype (%): 12%
  Population Mitochondria Different-Phenotype (%): 9%
  Population Normal (%): 93%
  Population Pyknosed Nuclei (%): 9%
  Population Tubulin-Different-Phenotype (%): 80%
  Total Cell Count: 218
[9]
  Population Apoptotic (%): 46%
  Population Fragmented Nuclei (%): 27%
  Population Healthy Nuclei (%): 47%
  Population Hoechst High Intensity Objects (%): 8%
  Population Membrane Permeable-Phenotype (%): 1%
  Population Mitochondria Different-Phenotype (%): 20%
  Population Mitotic Cells (%): 53%
  Population Normal (%): 91%
  Population Pyknosed Nuclei (%): 25%
  Population Tubulin-Different-Phenotype (%): 66%
  Total Cell Count: 136
[10]
  Population Apoptotic (%): 37%
  Population Fragmented Nuclei (%): 36%
  Population Healthy Nuclei (%): 30%
  Population Hoechst High Intensity Objects (%): 7%
  Population Membrane Permeable-Phenotype (%): 5%
  Population Mitochondria Different-Phenotype (%): 24%
  Population Mitotic Cells (%): 62%
  Population Normal (%): 92%
  Population Pyknosed Nuclei (%): 32%
  Population Tubulin-Different-Phenotype (%): 45%
  Total Cell Count: 132
[11]
  Population Apoptotic (%): 91%
  Population Fragmented Nuclei (%): 39%
  Population Healthy Nuclei (%): 39%
  Population Hoechst High Intensity Objects (%): 14%
  Population Membrane Permeable-Phenotype (%): 15%
  Population Mitochondria Different-Phenotype (%): 42%
  Population Mitotic Cells (%): 8%
  Population Normal (%): 85%
  Population Pyknosed Nuclei (%): 21%
  Population Tubulin-Different-Phenotype (%): 77%
  Total Cell Count: 134
[12]
  Population Apoptotic (%): 85%
  Population Fragmented Nuclei (%): 58%
  Population Healthy Nuclei (%): 30%
  Population Hoechst High Intensity Objects (%): 6%
  Population Membrane Permeable-Phenotype (%): 20%
  Population Mitochondria Different-Phenotype (%): 20%
  Population Mitotic Cells (%): 14%
  Population Normal (%): 93%
  Population Pyknosed Nuclei (%): 11%
  Population Tubulin-Different-Phenotype (%): 64%
  Total Cell Count: 192

## CN(C)C(=O)Cn1cc(-c2ccc(-c3nnc4ccccn34)cc2)cn1
[1]
  Population Apoptotic (%): 57%
  Population Fragmented Nuclei (%): 18%
  Population Healthy Nuclei (%): 60%
  Population Hoechst High Intensity Objects (%): 5%
  Population Membrane Permeable-Phenotype (%): 1%
  Population Mitochondria Different-Phenotype (%): 3%
  Population Mitotic Cells (%): 42%
  Population Normal (%): 94%
  Population Pyknosed Nuclei (%): 21%
  Population Tubulin-Different-Phenotype (%): 22%
  Total Cell Count: 139
[2]
  Population Apoptotic (%): 55%
  Population Fragmented Nuclei (%): 20%
  Population Healthy Nuclei (%): 58%
  Population Membrane Permeable-Phenotype (%): 7%
  Population Mitochondria Different-Phenotype (%): 7%
  Population Mitotic Cells (%): 44%
  Population Pyknosed Nuclei (%): 20%
  Population Tubulin-Different-Phenotype (%): 42%
  Total Cell Count: 152
[3]
  Population Apoptotic (%): 52%
  Population Fragmented Nuclei (%): 8%
  Population Healthy Nuclei (%): 63%
  Population Hoechst High Intensity Objects (%): 3%
  Population Membrane Permeable-Phenotype (%): 0%
  Population Mitochondria Different-Phenotype (%): 6%
  Population Mitotic Cells (%): 47%
  Population Normal (%): 96%
  Population Pyknosed Nuclei (%): 28%
  Population Tubulin-Different-Phenotype (%): 31%
  Total Cell Count: 140
[4]
  Population Apoptotic (%): 39%
  Population Fragmented Nuclei (%): 31%
  Population Healthy Nuclei (%): 38%
  Population Hoechst High Intensity Objects (%): 8%
  Population Membrane Permeable-Phenotype (%): 15%
  Population Mitochondria Different-Phenotype (%): 18%
  Population Mitotic Cells (%): 60%
  Population Normal (%): 91%
  Population Pyknosed Nuclei (%): 29%
  Population Tubulin-Different-Phenotype (%): 70%
  Total Cell Count: 123
[5]
  Population Apoptotic (%): 56%
  Population Fragmented Nuclei (%): 23%
  Population Healthy Nuclei (%): 60%
  Population Hoechst High Intensity Objects (%): 0%
  Population Membrane Permeable-Phenotype (%): 2%
  Population Mitochondria Different-Phenotype (%): 1%
  Population Mitotic Cells (%): 43%
  Population Normal (%): 99%
  Population Pyknosed Nuclei (%): 16%
  Population Tubulin-Different-Phenotype (%): 25%
  Total Cell Count: 144
[6]
  Population Apoptotic (%): 54%
  Population Hoechst High Intensity Objects (%): 4%
  Population Membrane Permeable-Phenotype (%): 4%
  Population Mitochondria Different-Phenotype (%): 3%
  Population Mitotic Cells (%): 45%
  Population Normal (%): 95%
  Population Tubulin-Different-Phenotype (%): 41%
  Total Cell Count: 142
[7]
  Population Apoptotic (%): 65%
  Population Fragmented Nuclei (%): 10%
  Population Healthy Nuclei (%): 65%
  Population Hoechst High Intensity Objects (%): 5%
  Population Membrane Permeable-Phenotype (%): 2%
  Population Mitochondria Different-Phenotype (%): 5%
  Population Mitotic Cells (%): 34%
  Population Normal (%): 94%
  Population Pyknosed Nuclei (%): 24%
  Population Tubulin-Different-Phenotype (%): 25%
  Total Cell Count: 140
[8]
  Population Apoptotic (%): 26%
  Population Fragmented Nuclei (%): 36%
  Population Healthy Nuclei (%): 40%
  Population Hoechst High Intensity Objects (%): 9%
  Population Membrane Permeable-Phenotype (%): 10%
  Population Mitochondria Different-Phenotype (%): 6%
  Population Mitotic Cells (%): 73%
  Population Normal (%): 90%
  Population Pyknosed Nuclei (%): 22%
  Population Tubulin-Different-Phenotype (%): 71%
  Total Cell Count: 126
[9]
  Population Apoptotic (%): 58%
  Population Fragmented Nuclei (%): 22%
  Population Healthy Nuclei (%): 61%
  Population Hoechst High Intensity Objects (%): 1%
  Population Membrane Permeable-Phenotype (%): 4%
  Population Mitochondria Different-Phenotype (%): 4%
  Population Mitotic Cells (%): 41%
  Population Normal (%): 98%
  Population Pyknosed Nuclei (%): 16%
  Population Tubulin-Different-Phenotype (%): 29%
  Total Cell Count: 151
[10]
  Population Apoptotic (%): 42%
  Population Fragmented Nuclei (%): 28%
  Population Healthy Nuclei (%): 52%
  Population Hoechst High Intensity Objects (%): 5%
  Population Membrane Permeable-Phenotype (%): 6%
  Population Mitochondria Different-Phenotype (%): 2%
  Population Mitotic Cells (%): 57%
  Population Normal (%): 94%
  Population Pyknosed Nuclei (%): 18%
  Population Tubulin-Different-Phenotype (%): 46%
  Total Cell Count: 147
[11]
  Population Apoptotic (%): 52%
  Population Fragmented Nuclei (%): 16%
  Population Healthy Nuclei (%): 66%
  Population Hoechst High Intensity Objects (%): 2%
  Population Membrane Permeable-Phenotype (%): 0%
  Population Mitochondria Different-Phenotype (%): 2%
  Population Mitotic Cells (%): 47%
  Population Normal (%): 97%
  Population Pyknosed Nuclei (%): 17%
  Population Tubulin-Different-Phenotype (%): 38%
  Total Cell Count: 137
[12]
  Population Apoptotic (%): 60%
  Population Fragmented Nuclei (%): 44%
  Population Healthy Nuclei (%): 47%
  Population Hoechst High Intensity Objects (%): 3%
  Population Membrane Permeable-Phenotype (%): 18%
  Population Mitochondria Different-Phenotype (%): 8%
  Population Mitotic Cells (%): 40%
  Population Normal (%): 96%
  Population Pyknosed Nuclei (%): 7%
  Population Tubulin-Different-Phenotype (%): 73%
  Total Cell Count: 131
